High-throughput results (PubChem)
PKA-R2B activ: activates the human PKA-R2B holoenzyme complex | PKA-R2B holoenzyme dissociation, Cy5-IP20 fluorescence polarization; R2B truncated from residue 108, S112A mutant; 0% DMSO only, 100% 113 µM cGMP | activation, % at 11.4 µM | P22694+P31323 | AID 504700 | 340,000 compounds, 0.079% hits;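 active means activation above a cutoff set at the mean over all compounds plus 3 SD, cut at about 18% in these data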;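 further: higher means more holoenzyme dissociation and a rise in polarization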
Target sequence (P31323 whole entry, looked up, other chains not shown, the tested form may be a part): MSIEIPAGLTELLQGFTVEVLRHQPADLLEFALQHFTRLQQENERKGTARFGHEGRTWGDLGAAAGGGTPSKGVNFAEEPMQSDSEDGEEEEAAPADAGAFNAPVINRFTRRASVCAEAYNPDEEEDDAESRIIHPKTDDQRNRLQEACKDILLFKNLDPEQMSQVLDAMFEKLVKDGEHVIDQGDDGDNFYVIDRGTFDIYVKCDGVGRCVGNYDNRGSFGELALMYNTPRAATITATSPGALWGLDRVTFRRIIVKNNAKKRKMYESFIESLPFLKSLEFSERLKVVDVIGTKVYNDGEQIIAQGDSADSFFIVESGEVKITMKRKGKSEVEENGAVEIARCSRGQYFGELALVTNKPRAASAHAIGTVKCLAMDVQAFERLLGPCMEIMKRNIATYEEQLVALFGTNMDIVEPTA
Rpn11 inh: blocks the human proteasome subunit Rpn11 | O00487 | human 26S proteasome, Ub4-pepOG fluorescence polarization; 20S core pre-blocked with epoxomicin | calls only at 20 µM | 360,000 compounds, 0.59% hits | AID 588493;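 active means inhibition at 20 µM, scaled to each plate's controls, above about 33%, limit read from the data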
CSN inh: inhibitors of human CSN-mediated cullin deneddylation; Purified CSN, SCF-Nedd8-OG deneddylation, fluorescence polarization; AID 651999; inhibition, % at 12.5 µM; Q92905; 360,000 compounds, 0.38% hits;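 active means pattern-corrected inhibition above about 35%, with an unprinted fluorescence ratio check between 0.5 and 1.5, limit read from the data, passing the limit was not always enough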;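 further: 0% = enzyme with substrate and 100% = substrate without enzyme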
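Assay system: purified human Csn5 enzyme expressed in HEK293T cells; Input: 0.24 nM Csn5 enzyme, final concentration; Reagent: 10 nM SCFSkp2-Nedd8OG; Compound dosing: 12.5 µM single point; Times: reaction 90 min, room temperature; Technique: fluorescence polarization readout.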
HNF4A DNA FP: change in binding of human HNF4 alpha to DNA; P41235; HNF4a-FITC DNA binding, fluorescence polarization, 1 h; activity change, % at 10 µM; 360,000 compounds, 0.3% hits; AID 1224865; in the data active means activity change above about 30%, passing the limit was not always enough
TPT1 inh: blocks Candida albicans tRNA 2'-phosphotransferase; 300,000 compounds, 0.81% hits; recombinant caTPT1, FP RNA substrate dephosphorylation; inhibition, % at 5 µM;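 active means inhibition above the mean of all tested compounds plus 3 SD, set per screening campaign, cut at about 24% in these data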;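 further: plate controls were DMSO alone for no effect and ferristatin control at 100 nM for full effect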
PKA-R1A act: PKA-R1A complex activation; P00514+P68181; 340,000 compounds, 0.083% hits; PKA-R1A dissociation, Cy5-IP20 fluorescence polarization; scaled: DMSO 0%, 113 µM cGMP 100%; activation, % at 11.4 µM;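 active means percent activation above the mean of all tested compounds plus 3 SD, cut at about 19% in these data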;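 further: higher means more PKAc released from R1A so a rise in polarization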
Rpn11 confirm: confirmation of human proteasome Rpn11 inhibitors; 1,900 compounds, 29% hits; purified human 26S proteasome, Ub4-pepOG fluorescence polarization; proteasome pretreated with epoxomicin; inhibition, % at 20 µM; shares compounds with Rpn11 inh
MMP-2 counter: counter-screen for RPN11 inhibitors: inhibition of human MMP-2; shares compounds with Rpn11 inh; recombinant MMP-2, FRET peptide cleavage fluorescence; inhibition, % at 20 µM; 1,900 compounds, 4% hits; AID 602330;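 further: human MMP-2 activated beforehand with APMA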
Thrombin inh: counter-screen for RPN11 inhibitors: inhibition of bovine thrombin; shares compounds with Rpn11 inh; bovine thrombin cleavage of Ub4-pepOG, fluorescence polarization; inhibition, % at 20 µM; 1,900 compounds, 13% hits; AID 602333;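 active means mean inhibition at least 40% at 20 µM, or signal 3 deviations below plate average, so some actives read negative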;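 further: plate controls were thrombin with DMSO for no effect and buffer wells lacking thrombin for full effect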
* marks the source's active call; other numbers are inactive results. Rows were chosen to be rich in hits. Some 1.6% of all compounds tested hit in one or more screens of this group. Unless noted, no stated cut-off is given here; in the data, active means inhibition above about 40%; inactive means the rest.

Results for COc1cccc(CC(NC(C)=O)C(=O)NC2CCN(C(=O)C3CCCCC3)CC2)c1OC (stereo unspecified) ?
PKA-R2B activ: -2; Rpn11 inh: inactive; CSN inh: 2; HNF4A DNA FP: -1; PKA-R1A act: -1

Results for CCn1cc(C(=O)NCCC(C)C)c(=O)c2cc(F)c(N3CCN(C(=O)c4ccco4)CC3)cc21 ?
PKA-R2B activ: -4; Rpn11 inh: inactive; CSN inh: -2; HNF4A DNA FP: 0; TPT1 inh: 4; PKA-R1A act: -4

Results for Cc1cc(NC(=O)c2cccc(S(=O)(=O)N(C)C)c2)n(-c2ccccn2)n1 ?
PKA-R2B activ: 0; Rpn11 inh: active; CSN inh: 1; HNF4A DNA FP: 2; TPT1 inh: 0; PKA-R1A act: 6; Rpn11 confirm: -2; MMP-2 counter: -16; Thrombin inh: -18

What do the screens show for `CC1C2NC(=O)N(Cc3ccccc3)C1(C)Oc1ccccc12` (stereo unspecified)?
PKA-R2B activ: -3; Rpn11 inh: inactive; CSN inh: 4; HNF4A DNA FP: -2; TPT1 inh: -4; PKA-R1A act: -4

Results for CCC1=NN2C(=N)/C(=C\c3cccn3-c3ccc(Cl)cc3)C(=O)N=C2S1 ?
PKA-R2B activ: 8; Rpn11 inh: inactive; CSN inh: 4; HNF4A DNA FP: 5; TPT1 inh: 4; PKA-R1A act: -4

What do the screens show for `O=C(COC(=O)Cc1ccsc1)NCc1ccccc1`?
PKA-R2B activ: 6; Rpn11 inh: active; CSN inh: -1; HNF4A DNA FP: 0; TPT1 inh: 1; PKA-R1A act: 5; Rpn11 confirm: -3; MMP-2 counter: -15; Thrombin inh: -18

Results for CCOc1cc(/C=C2\CN(C)C/C(=C\c3ccc(O)c(OCC)c3)C2=O)ccc1O ?
PKA-R2B activ: -1; Rpn11 inh: inactive; CSN inh: 5; HNF4A DNA FP: 1; TPT1 inh: 5; PKA-R1A act: 8

What do the screens show for `CSc1ccc(S(=O)(=O)N2CCC(C(=O)Nc3ccccc3C(F)(F)F)CC2)cc1`?
PKA-R2B activ: -11; Rpn11 inh: active; CSN inh: 0; HNF4A DNA FP: -47; TPT1 inh: 0; PKA-R1A act: 14; Rpn11 confirm: 4; MMP-2 counter: -13; Thrombin inh: 1

How did COc1ccc(-c2nn(-c3ccccc3)cc2C=O)cc1[N+](=O)[O-] do in these assays?
PKA-R2B activ: -6; Rpn11 inh: inactive; CSN inh: 1; HNF4A DNA FP: 1; TPT1 inh: 0; PKA-R1A act: -4

What do the screens show for `O=C(O)c1cn(C2CC2)c2cc(N3CCN(S(=O)(=O)c4ccc5c(c4)OCCO5)CC3)c(F)cc2c1=O`?
PKA-R2B activ: -8; Rpn11 inh: active; CSN inh: 1; HNF4A DNA FP: 3; TPT1 inh: 1; PKA-R1A act: -8; Rpn11 confirm: 16; MMP-2 counter: -10; Thrombin inh: 14

How did C[C@@H]1ON(C)[C@H]2C[C@H]3c4cc(-c5cccc(F)c5)ccc4CCN3C(=O)[C@@H]12 do in these assays?
PKA-R2B activ: -3; Rpn11 inh: inactive; CSN inh: -3; HNF4A DNA FP: 2; PKA-R1A act: 3

Results for O=C(NCc1ccco1)c1cccc2c1C(=O)c1ccc(N3CCC(Cc4ccccc4)CC3)cc1S2(=O)=O ?
PKA-R2B activ: -7; Rpn11 inh: inactive; CSN inh: 14; HNF4A DNA FP: -25; PKA-R1A act: 3

Results for CCN1/C(=C\C=C2\C(=O)N(c3ccccc3)C(=S)N2C)Sc2ccccc21 ?
PKA-R2B activ: -5; Rpn11 inh: active; CSN inh: 3; HNF4A DNA FP: 8; PKA-R1A act: -2; Rpn11 confirm: -2; MMP-2 counter: 0; Thrombin inh: -5

Results for CO/C([O-])=N/c1c[n+](-c2ccc(Cl)cc2)no1 ?
PKA-R2B activ: -5; Rpn11 inh: active; CSN inh: -2; HNF4A DNA FP: 7; TPT1 inh: -2; PKA-R1A act: -9; Rpn11 confirm: -9; MMP-2 counter: 23; Thrombin inh: -2

Results for COC(=O)c1cc(O)cc(OC)c1C(=O)c1c(O)cc(C)cc1O ?
PKA-R2B activ: -12; Rpn11 inh: inactive; CSN inh: 5; HNF4A DNA FP: 1; TPT1 inh: -2; PKA-R1A act: -6

Results for NC(=O)c1ccsc1NC(=O)c1ccc(S(=O)(=O)N2CCCc3ccccc32)cc1 ?
PKA-R2B activ: 0; Rpn11 inh: inactive; CSN inh: 4; HNF4A DNA FP: 2; TPT1 inh: 2; PKA-R1A act: -4

Results for COc1ccc(Cn2c(C)nc3c(c2=O)c2nc4ccccc4nc2n3Cc2ccco2)cc1 ?
PKA-R2B activ: -10; Rpn11 inh: active; CSN inh: 45*; HNF4A DNA FP: -53; PKA-R1A act: -8; Rpn11 confirm: 27; MMP-2 counter: 4; Thrombin inh: -1

Results for COc1ccc(CNC(=O)C[C@H]2C[C@H](C(=O)N3CCCCC3)[C@@]3(CCc4ccccc4)c4[nH]c5cc(-c6ccco6)ccc5c4CCN3C2=O)cc1OC ?
PKA-R2B activ: 1; Rpn11 inh: active; CSN inh: 14; HNF4A DNA FP: 11; PKA-R1A act: 1; Rpn11 confirm: 3; MMP-2 counter: -2; Thrombin inh: -5

Results for COc1ccc2cc(C#N)c(SCC(=O)N3CC(=O)Nc4ccccc43)nc2c1 ?
PKA-R2B activ: -10; Rpn11 inh: active; CSN inh: -8; HNF4A DNA FP: -1; TPT1 inh: 3; PKA-R1A act: -2; Rpn11 confirm: -4; MMP-2 counter: -42; Thrombin inh: -20

What do the screens show for `O=C(Nc1ccc(C(=O)O)cc1)/C(=C\c1ccco1)NC(=O)c1ccc(Br)o1`?
PKA-R2B activ: -3; Rpn11 inh: inactive; CSN inh: 10; HNF4A DNA FP: -5; TPT1 inh: 6; PKA-R1A act: 11

What do the screens show for `CCc1cccc(CC)c1NC(=O)CN1CC(C)SC1=NC1CCCCC1` (stereo unspecified)?
PKA-R2B activ: -3; Rpn11 inh: active; CSN inh: -2; HNF4A DNA FP: 5; TPT1 inh: -18; PKA-R1A act: 0; Rpn11 confirm: -13; MMP-2 counter: -7; Thrombin inh: -4
